# UHRF1 MBD2 ctr – UHRF1 methyl-DNA binding inhibition; inhibition, % at 4.4 µM; 370,000 tested, 0.75% active; UHRF1 binding to methylated oligo, TR-FRET; AID 687016;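 note: UHRF1 SRA domain binding a hemimethylated CpG hairpin DNA probe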
# MBD2 DNA inh – inhibitors of human MBD2 binding to methylated oligonucleotide; 370,000 tested, 0.31% active; Q9UBB5; TR-FRET; inhibition, % at 4.4 µM; AID 686964; in the data active = inhibition above about 13%
# Rin1 Abl inh – inhibitors of human Rin1-Abl protein interaction. 360,000 tested, 0.4% active. inhibition, % at 7.35 µM. P00519+Q13671. AID 588664. TR-FRET Rin1/Abl binding, biochemical; in the data active = inhibition above about 5%, passing the limit was not always enough
# Arr AP2 block – blocks beta-arrestin peptide binding to AP2 adaptin. FITC-arrestin peptide / GST-AP2 beads, flow cytometry; AP2 beta2 appendage carries R879A mutation. inhibition, % at 10 µM. 340,000 tested, 0.31% active. AID 504490;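 active = inhibition above a set limit, near 3 SD of compounds lacking own fluorescence, cut at about 54% in these data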
#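 Material – AP2 appendage R879A on GSH beads · Buffer or medium – PBS with 0.05% Tween 20 and 0.1% BSA · Probe or stimulus – fluorescein-tagged arrestin peptide at 50 nM final · Incubation – compound with beads 12 min RT, then probe 1 h RT · Detection – high-throughput flow cytometry of beads, ex 488, em 535 nm · Evaluation – percent response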
# Beta2AR agonist – activates human beta-2 adrenergic receptor causing internalization; P07550; Am2.2-beta2AR cells, FAP receptor internalization, flow cytometry; response, % (test concentration not listed); 340,000 tested, 0.43% active;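 active = response above a set limit, near 3 SD of response in nonfluorescent compounds, cut at about 42% in these data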
# ABHD5 PLIN5 PPI – blocks binding of human ABHD5 to perilipin-5; Q00G26+Q8WTS1; Split G. princeps luciferase complementation, luminescence, 4 h; inhibition, % at 4 µM; 360,000 tested, 0.78% active;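 active = inhibition above the mean inhibition across every tested compound plus 3 SD, cut at about 22% in these data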
# Target sequence (Q00G26 whole entry, looked up): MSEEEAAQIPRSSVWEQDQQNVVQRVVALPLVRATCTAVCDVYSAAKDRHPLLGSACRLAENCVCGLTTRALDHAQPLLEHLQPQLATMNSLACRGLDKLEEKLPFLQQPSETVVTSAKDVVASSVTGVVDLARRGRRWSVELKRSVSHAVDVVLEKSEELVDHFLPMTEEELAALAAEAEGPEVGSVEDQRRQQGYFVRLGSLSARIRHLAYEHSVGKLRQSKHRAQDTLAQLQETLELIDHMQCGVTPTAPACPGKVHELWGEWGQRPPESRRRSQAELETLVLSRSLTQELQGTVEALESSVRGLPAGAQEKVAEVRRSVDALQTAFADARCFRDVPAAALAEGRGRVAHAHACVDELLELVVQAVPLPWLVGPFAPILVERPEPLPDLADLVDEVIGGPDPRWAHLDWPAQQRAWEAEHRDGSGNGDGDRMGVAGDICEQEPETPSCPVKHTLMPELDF
# Target sequence (Q8WTS1 whole entry, looked up): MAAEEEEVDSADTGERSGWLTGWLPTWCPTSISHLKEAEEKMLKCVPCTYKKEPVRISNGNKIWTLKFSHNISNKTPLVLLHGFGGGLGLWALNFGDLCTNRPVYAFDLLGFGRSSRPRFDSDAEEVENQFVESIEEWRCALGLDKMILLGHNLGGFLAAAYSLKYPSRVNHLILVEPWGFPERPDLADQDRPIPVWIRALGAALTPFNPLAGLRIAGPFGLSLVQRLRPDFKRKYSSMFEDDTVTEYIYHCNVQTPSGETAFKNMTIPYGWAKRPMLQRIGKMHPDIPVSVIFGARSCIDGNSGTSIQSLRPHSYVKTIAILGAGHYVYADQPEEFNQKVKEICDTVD
# Arr-AP2 CP1 – blocks beta-arrestin peptide binding to human AP2; shares compounds with Arr AP2 block; GST-AP2 beads, FITC arrestin peptide binding, flow cytometry; GST-fused beta2-adaptin appendage, R879A mutant; inhibition, % at 10 µM; 1,300 tested, 2% active; AID 504908;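 active = inhibition above a set limit, roughly 3 SD of non-fluorescent compound noise, cut at about 38% in these data; inactive = inhibition at or below that limit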;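 note: loss of bead fluorescence from 50 nM FITC arrestin peptide bound to appendage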
# GST GSH counter – counter-screen for beta-arrestin AP2 inhibitors: GST-GSH bead binding; shares compounds with Arr AP2 block; GST-fluorescein binding to GSH beads, fluorescence; inhibition, % at 10 µM; 1,300 tested, 2% active;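 active = inhibition above 50%, about 3 SD of the inhibition seen with non-fluorescent compounds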;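 note: fluorescein maleimide labelled GST captured on 4 micron glutathione beads; higher means more loss of bead fluorescence from quenching or blocked binding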
# Rin1 Abl conf – confirmation of inhibitors of human Rin1-Abl interaction | shares compounds with Rin1 Abl inh | TR-FRET Rin1-Abl binding, purified proteins | inhibition, % at 7.35 µM | 1,300 tested, 49% active; in the data active = inhibition above about 6.5%
# GFP quench-1 – counter-screen for Rin1-Abl inhibitors: GFP fluorescence quenchers; inhibitors/quenchers counterscreen; inhibition, % at 6.75 µM; shares compounds with Rin1 Abl inh; 1,300 tested, 8.5% active; in the data active = inhibition above about 6.5%;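 note: ABL1-eGFP fusion protein alone without its partner RIN1-SBP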
# GFP quench DR – GFP fluorescence interference dose response. IC50, µM. 230 tested, under 10 active. GFP fluorescence interference/quenching counterscreen. shares compounds with Rin1 Abl inh; call rule not given here;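 note: ABL1-eGFP fusion protein alone without its RIN1 binding partner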
# GFP quench-2 – GFP quenching artifact for Rin1-Abl inhibitor hits | shares compounds with Rin1 Abl inh | GFP fluorescence quenching counterscreen, biochemical | IC50, µM | 25 tested, under 10 active; call rule not given here
# UHRF1 ctr MBD2 – UHRF1 methyl-oligo binding inhibition as MBD2 counter-screen | shares compounds with MBD2 DNA inh | UHRF1 binding to methylated oligonucleotide, TR-FRET | inhibition, % at 4.4 µM | 1,000 tested, 25% active | AID 720530;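 note: UHRF1 SRA domain binding a labeled hemimethylated CpG hairpin DNA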
# MBD2 DBD conf – MBD2-DBD methyl-DNA binding inhibition, TR-FRET confirmation | shares compounds with MBD2 DNA inh | TR-FRET MBD2-DBD binding to methylated oligonucleotide | inhibition, % at 4.4 µM | 1,000 tested, 26% active | AID 720531; in the data active = inhibition above about 14%
# Hits are given with their value; 0 = inactive; - = no result shown. The list is not random: actives were taken first. Their share in the collection is about 2.5%. Cut-off read from the data, not from the text of the source, unless noted: active = inhibition above about 21%; inactive = the rest.
SMILES,UHRF1 MBD2 ctr,MBD2 DNA inh,Rin1 Abl inh,Arr AP2 block,Beta2AR agonist,ABHD5 PLIN5 PPI,Rin1 Abl conf,GFP quench-1,others
C=CCN(Cc1ccc2c(c1)OCO2)C(C#CC1CC1)C(C)C (stereo not drawn),0,0,-,-,-,-,-,-,
COc1cc2c(cc1NC(=O)COc1ccccc1OC)oc1ccccc12,0,0,0,0,0,0,-,-,Arr-AP2 CP1=0;GST GSH counter=0
Cc1ccc(NC(=O)CSc2nc3c(c(=O)n(C)c(=O)n3C)n2C)cc1,0,0,6.8,0,0,0,0,0,
CCOC(=O)C1=C(COC(=O)Cc2c(F)cccc2Cl)NC(=O)NC1C (stereo not drawn),0,0,0,0,0,0,-,-,Arr-AP2 CP1=0;GST GSH counter=0
COc1cc(OC)c(NC(=O)CC(=O)Nc2cc(Cl)c(OC)cc2OC)cc1Cl,0,0,0,0,0,0,-,-,
COc1ccc(S(=O)(=O)N2CCCCC2)cc1NC(=O)c1ccc(=O)[nH]c1,0,0,0,0,0,0,-,-,Arr-AP2 CP1=0;GST GSH counter=0
O=S1(=O)c2ccc(N3CCCC3)cc2Oc2ccccc2CN1Cc1cn(Cc2cccc(C(F)(F)F)c2)nn1,0,0,-,-,-,-,-,-,
COC(=O)c1c(-c2ccc(OC)cc2)sc2ccc(N3CCOCC3)cc12,0,0,0,0,0,0,-,-,
C#CCOCCOCCOCCNc1nc(N2CCOCC2)nc(N2CCN(C(=O)[C@H](Cc3ccc(O)cc3)n3cc([C@@H](N)CC(C)C)nn3)CC2)n1,0,0,14,0,0,0,15,0,
COc1ccc(OC)c(NC(=O)COC(=O)c2cc3c(s2)CCC3)c1,47,19,0,80,0,0,-,-,Arr-AP2 CP1=0;GST GSH counter=0;UHRF1 ctr MBD2=40;MBD2 DBD conf=35
Cc1cc(NC(=O)c2cnn3c(C(F)(F)F)cc(-c4ccccc4)nc23)no1,0,0,0,0,0,0,-,-,Arr-AP2 CP1=0;GST GSH counter=0
COc1ccccc1-c1noc(CCCC(=O)N2CCOCC2)n1,0,0,0,0,0,0,-,-,
N#Cc1ccccc1Sc1ccccc1C(=O)NCC(c1ccco1)N1CCCC1 (stereo not drawn),0,0,49,0,0,0,62,0,GFP quench DR=0;GFP quench-2=0
CC(C)CN1C(=O)NC(NS(=O)(=O)c2ccc(N)cc2)(C(F)(F)F)C1=O (stereo not drawn),0,0,6.7,0,0,0,0,0,
O=C1/C(=C\c2ccc([N+](=O)[O-])cc2)CCc2ccccc21,0,0,18,0,0,0,0,0,
COc1ccc(CCC(=O)NCCc2nc3ccccc3[nH]2)cc1,0,0,6.0,0,0,0,0,0,
O=C(NN1C(=O)/C(=C/c2ccc(O)c(O)c2)SC1=S)c1ccccc1,0,0,7.5,0,0,0,6.6,12,
COC(=O)c1c(C)nc(C)c2c(=O)oc3ccccc3c12,0,0,15,0,0,0,38,0,GFP quench DR=0
Cc1ccc(CC(=O)N2CCC(c3nc4c(nnn4Cc4ccccc4)c(=O)[nH]3)CC2)cc1,0,0,8.8,0,0,0,7.1,0,

# Assay outcomes as filed in PubChem.
